Format in all cases: functional
Assay [1] has as its system Cortical neurone. Put plainly: Increase in BDNF eIV-IX mRNA expression in rat cortical neurons after 3 hrs by RT-PCR analysis. In short, it runs like this:
(§1)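 Primary cortical neurons from E17 Sprague–Dawley rat embryos, seeded at 2.5 × 10⁶ cells per polyethylenimine-coated 35 mm dish. Compound added for 3 h (time course 0–24 h at 10 µM). Total RNA extracted with acid guanidine phenol-chloroform and DNase I-treated, then reverse transcribed. Bdnf exon IV-IX mRNA measured by real-time PCR against plasmid standard curves and normalized to Gapdh. Reported as ratio to untreated control; n = 3–4.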

The subject of assay [2] is Cortical neurone. Put plainly: Increase in BDNF eIV-IX mRNA expression in rat cortical neurons at 10 uM after 3 hrs by RT-PCR analysis. In short, it runs like this: as §1
For assay [3], the system named is Cortical neurone. Put plainly: Increase in neurite crossings in rat cortical neurons at 10 uM after 6 hrs by Sholl analysis. In short, it runs like this: (§2)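 E17 rat cortical neurons transfected with a GFP expression vector by calcium phosphate at 4 days in culture. At day 6, treated for 6 h, then fixed in 4% formaldehyde/4% sucrose and immunostained for GFP and MAP2. Sholl analysis counted neurite intersections with concentric circles of 20–200 µm radius at 20 µm intervals around the cell body. Cells were not preselected; n = 3.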

For assay [4], the system named is Cortical neurone. The assay can be described thus: Increase in BDNF eIV-IX mRNA expression in rat cortical neurons at 10 uM up to 24 hrs by RT-PCR analysis. In short, it runs like this: as §1
Assay [5] deals with Cortical neurone. The assay can be described thus: Increase in BDNF eIV-IX mRNA expression in rat cortical neurons at 10 uM after 3 hrs by RT-PCR analysis in presence of ERK1/2 inhibitor U0126.
The test system of assay [6] is Cortical neurone. Put plainly: Increase in neurite length in rat cortical neurons at 10 uM after 6 hrs by anti-GFP and anti-MAP2-based fluorescence microscopy. In short, it runs like this: (§3)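 E17 rat cortical neurons GFP-transfected at 4 days in culture, drug-treated for 6 h at day 6, then fixed and stained with anti-GFP/anti-MAP2 and Alexa488/594 secondaries plus DAPI. Under fluorescence microscopy, all neurites arising from the cell body were traced within a 400 µm diameter and their total length measured; n = 3.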

Assay [7] relates to Cortical neurone. The assay can be described thus: Increase in BDNF eIV-IX mRNA expression in rat cortical neurons at 10 uM after 3 hrs by RT-PCR analysis in presence of VSSC antagonist TTX.
Assay [8] concerns Cortical neurone. Put plainly: Increase in BDNF eIV-IX mRNA expression in rat cortical neurons at 10 uM after 3 hrs by RT-PCR analysis in presence of L-type voltage calcium channel blocker nicradipine.
Assay [9] deals with Cortical neurone. Put plainly: Increase in BDNF eIV-IX mRNA expression in rat cortical neurons at 10 uM by RT-PCR analysis. Conditions: TDE = time-dependent effect. In short, it runs like this: as §1
Assay [10] deals with Cortical neurone. The assay can be described thus: Increase in BDNF eIV-IX mRNA expression in rat cortical neurons at 10 uM at 6 hrs by RT-PCR analysis. In short, it runs like this:
as §1

Assay [11] relates to Cortical neurone. Put plainly: Increase in BDNF eIV-IX mRNA expression in rat cortical neurons at 10 uM after 3 hrs by RT-PCR analysis in presence of NMDA receptor antagonist APV.
The test system of assay [12] is Cortical neurone. Put plainly: Increase in BDNF eIV-IX mRNA expression in rat cortical neurons at 1 uM after 3 hrs by RT-PCR analysis. In short, it runs like this: as §1
Assay [13] relates to Cortical neurone. The assay can be described thus: Increase in neurite crossings in rat cortical neurons at 1 uM after 6 hrs by Sholl analysis. In short, it runs like this: as §2
In assay [14] the test system is Cortical neurone. Put plainly: Increase in neurite length in rat cortical neurons at 1 uM after 6 hrs by anti-GFP and anti-MAP2-based fluorescence microscopy. In short, it runs like this:
as §3

Active and inactive are the calls of the source. No cut-off for these calls is given here.

The text below walks through data of ChEMBL document CHEMBL2016530, “Synthesis and biological evaluation of pyrethroid insecticide-derivatives as a chemical inducer for Bdnf mRNA expression in neurons” (Bioorg Med Chem, 2012).

As for `CC1(C)[C@H](C(=O)O[C@H](C#CCl)c2cccc(Oc3ccccc3)c2)[C@@H]1C=C(Br)Br`, the Activity entry with Cortical neurone [1] was “Dose-dependent effect”. Besides, the result with Cortical neurone [2] was Active.
Taken in the same sequence, the figures for `CC1(C)[C@H](C(=O)O[C@H](C#CBr)c2cccc(Oc3ccccc3)c2)[C@@H]1C=C(Br)Br` were “Dose-dependent effect” and “Active”.
Regarding `CC#C[C@@H](OC(=O)[C@@H]1[C@H](C=C(Br)Br)C1(C)C)c1cccc(Oc2ccccc2)c1`, the outcome in the assay with Cortical neurone [2] was Active.
`CC1(C)[C@H](C(=O)O[C@H](C#CI)c2cccc(Oc3ccccc3)c2)[C@@H]1C=C(Br)Br`: the Activity entry in the assay on Cortical neurone [1] is “Dose-dependent effect”. Besides, in the assay with Cortical neurone [2], the outcome was Active.
As to `C#C[C@@H](OC(=O)[C@@H]1[C@H](C=C(Br)Br)C1(C)C)c1cccc(Oc2ccccc2)c1`, the outcome with Cortical neurone [3], in the assay on Cortical neurone [4], in the assay with Cortical neurone [6], in the assay on Cortical neurone [2] and with Cortical neurone [11] was Active. The outcome in the assay on Cortical neurone [5], with Cortical neurone [7], in the assay with Cortical neurone [8] and in the assay with Cortical neurone [10] was inactive. In addition, the Activity entry in the assay on Cortical neurone [9] was “tde”.
Regarding `CCC#C[C@@H](OC(=O)[C@@H]1[C@H](C=C(Br)Br)C1(C)C)c1cccc(Oc2ccccc2)c1`, the outcome in the assay with Cortical neurone [2] was Active.
Consider `CC1(C)[C@H](C(=O)O[C@H](C#CCC(F)(F)F)c2cccc(Oc3ccccc3)c2)[C@@H]1C=C(Br)Br`, for which the result in the assay on Cortical neurone [2] was Active.
As to `CC1(C)[C@H](C(=O)O[C@H](C#N)c2cccc(Oc3ccccc3)c2)[C@@H]1C=C(Br)Br`, the outcome with Cortical neurone [12], in the assay on Cortical neurone [13], in the assay with Cortical neurone [2] and with Cortical neurone [14] was Active.
